Bridge positions count the residues as written; N and C are the ends. Square brackets hold non-standard residues; d marks the D form. Peptide text beside a SMILES is read from it. * marks the point of attachment. X1 = CC[C@H](C)CCCCC(=O)*; Dab = NCC[C@H](N)C(=O)O
Columns and labels:
[1] = degradation product of bacitracin; cited from earlier work
E. coli ATCC 25922 = assay: MIC, broth microdilution; format: cell-based; conditions: LB + 0.3 mM ZnSO4, 37 °C, 18 h, median of min. triplicates
Procedure, shortened: (§1)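 Strains from glycerol stocks were grown overnight on blood agar at 37 °C. Single colonies went into TSB and grew to OD600 0.5, then were diluted 100-fold in LB + 0.3 mM ZnSO4 to 10^6 CFU/mL. Two-fold serial dilutions of test compound were made in triplicate in the same medium and mixed 1:1 with inoculum. Plates ran 18 h at 37 °C at 600 rpm. MIC was the median of at least triplicates, read visually.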

B. subtilis 168 = assay: Membrane fluidity, DiIC12 staining; format: cell-based; conditions: 5 × MIC, DiIC12, 0.3 mM ZnSO4, 30 °C, 0 to 60 min
Procedure, shortened: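 B. subtilis 168 overnight cultures were diluted 1:200 into LB containing 1% DMSO and 2 µg/mL DiIC12. At OD600 0.3 cells were washed in dye-free medium and given 0.3 mM ZnSO4, then treated at 5× MIC, with daptomycin as positive control. Incubation was at 30 °C and 850 rpm, sampling at 0–60 min for fluorescence microscopy on agarose slides. Representative of three independent experiments.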

[2] = system: panel of E. faecium clinical isolates carrying the vanA vancomycin resistance gene; assay: MIC50 / MIC90 over the VRE panel; format: cell-based
E. faecium E7413 (vanA) = assay: MIC, broth microdilution; format: cell-based; conditions: LB + 0.3 mM ZnSO4
Procedure, shortened: as §1

E. faecium E0072 (vanA) = assay: MIC, broth microdilution; format: cell-based; conditions: LB + 0.3 mM ZnSO4
Procedure, shortened: as §1

E. faecium E0013 (vanA) = assay: MIC, broth microdilution; format: cell-based; conditions: LB + 0.3 mM ZnSO4
Procedure, shortened: as §1

E. faecium E2297 (vanA) = assay: MIC, broth microdilution; format: cell-based; conditions: LB + 0.3 mM ZnSO4
Procedure, shortened: as §1

E. faecium E2373 (vanA) = assay: MIC, broth microdilution; format: cell-based; conditions: LB + 0.3 mM ZnSO4
Procedure, shortened: as §1

E. faecium E0745 (vanA) = assay: MIC, broth microdilution; format: cell-based; conditions: LB + 0.3 mM ZnSO4
Procedure, shortened: as §1

E. faecium E0321 (vanA) = assay: MIC, broth microdilution; format: cell-based; conditions: LB + 0.3 mM ZnSO4
Procedure, shortened: as §1

E. faecium E6016 (vanA) = assay: MIC, broth microdilution; format: cell-based; conditions: LB + 0.3 mM ZnSO4
Procedure, shortened: as §1

E. faecium E7319 (vanA) = assay: MIC, broth microdilution; format: cell-based; conditions: LB + 0.3 mM ZnSO4
Procedure, shortened: as §1

E. faecium E0341 (vanA) = assay: MIC, broth microdilution; format: cell-based; conditions: LB + 0.3 mM ZnSO4
Procedure, shortened: as §1

E. faecium E0506 (vanA) = assay: MIC, broth microdilution; format: cell-based; conditions: LB + 0.3 mM ZnSO4
Procedure, shortened: as §1

E. faecium E7312 (vanA) = assay: MIC, broth microdilution; format: cell-based; conditions: LB + 0.3 mM ZnSO4
Procedure, shortened: as §1

E. faecium E1130 (vanA) = assay: MIC, broth microdilution; format: cell-based; conditions: LB + 0.3 mM ZnSO4
Procedure, shortened: as §1

E. faecium E0333 (vanA) = assay: MIC, broth microdilution; format: cell-based; conditions: LB + 0.3 mM ZnSO4
Procedure, shortened: as §1

E. faecium E1679 (vanA) = assay: MIC, broth microdilution; format: cell-based; conditions: LB + 0.3 mM ZnSO4
Procedure, shortened: as §1

E. faecium E1763 (vanA) = assay: MIC, broth microdilution; format: cell-based; conditions: LB + 0.3 mM ZnSO4
Procedure, shortened: as §1

E. faecium E1441 (vanA) = assay: MIC, broth microdilution; format: cell-based; conditions: LB + 0.3 mM ZnSO4
Procedure, shortened: as §1

E. faecium E155 (vanA) = assay: MIC, broth microdilution; format: cell-based, Enterococcus faecium
Procedure, shortened: as §1

E. faecium E0300 (vanA) = assay: MIC, broth microdilution; format: cell-based; conditions: LB + 0.3 mM ZnSO4
Procedure, shortened: as §1

[3] = calculated over 19 vanA E. faecium clinical isolates, LB + 0.3 mM ZnSO4

Bacitracin F
nephrotoxic: nephrotoxicity [1]

CC[C@H](C)CCCCC(=O)N[C@@H](CCN)C(=O)N[C@H](C(=O)N[C@@H](CCN)C(=O)N[C@H]1CCNC(=O)[C@H]([C@@H](C)O)NC(=O)[C@H](CCN)NC(=O)[C@H](CCN)NC(=O)[C@H](CC(C)C)NC(=O)[C@@H](Cc2ccccc2)NC(=O)[C@H](CCN)NC1=O)[C@@H](C)O [Polymyxin B] (X1-[Dab]T[Dab][Dab][Dab][dF]L[Dab][Dab]T; lactam 4-C (inferred); N-terminus assumed)
2 µg/mL: MIC E. coli ATCC 25922 (E. coli ATCC 25922)

Bacitracin
to a much lesser degree: formation of regions of increased fluidity (RIF) (B. subtilis 168)

CN[C@H](CC(C)C)C(=O)N[C@H]1C(=O)N[C@@H](CC(N)=O)C(=O)N[C@H]2C(=O)N[C@H]3C(=O)N[C@H](C(=O)N[C@H](C(=O)O)c4cc(O)cc(O)c4-c4cc3ccc4O)[C@H](O)c3ccc(c(Cl)c3)Oc3cc2cc(c3O[C@@H]2O[C@H](CO)[C@@H](O)[C@H](O)[C@H]2O[C@H]2C[C@](C)(N)[C@H](O)[C@H](C)O2)Oc2ccc(cc2Cl)[C@H]1O [Vancomycin]
≥ 64 µg/mL: MIC for vancomycin, all strains of the vanA VRE selection ([2]; broader selection of VRE strains all carrying the vanA gene)
>64 µg/mL: MIC50 [2, 3] | MIC90 [2, 3] | MIC E. faecium E7413 vanA (E. faecium E7413 (vanA)) | MIC E. faecium E0072 vanA (E. faecium E0072 (vanA)) | MIC E. faecium E0013 vanA (E. faecium E0013 (vanA)) | MIC E. faecium E2297 vanA (E. faecium E2297 (vanA)) | MIC E. faecium E2373 vanA (E. faecium E2373 (vanA)) | MIC E. faecium E0745 vanA (E. faecium E0745 (vanA)) | MIC E. faecium E0321 vanA (E. faecium E0321 (vanA)) | MIC E. faecium E6016 vanA (E. faecium E6016 (vanA)) | MIC E. faecium E7319 vanA (E. faecium E7319 (vanA)) | MIC E. faecium E0341 vanA (E. faecium E0341 (vanA)) | MIC E. faecium E0506 vanA (E. faecium E0506 (vanA)) | MIC E. faecium E7312 vanA (E. faecium E7312 (vanA)) | MIC E. faecium E1130 vanA (E. faecium E1130 (vanA)) | MIC E. faecium E0333 vanA (E. faecium E0333 (vanA)) | MIC E. faecium E1679 vanA (E. faecium E1679 (vanA)) | MIC E. faecium E1763 vanA (E. faecium E1763 (vanA)) | MIC E. faecium E1441 vanA (E. faecium E1441 (vanA)) | MIC E. faecium E155 vanA (E. faecium E155 (vanA); LB + 0.3 mM ZnSO4, 37 °C, 18 h, median of min. triplicates) | MIC E. faecium E155 vanA (E. faecium E155 (vanA); Table 2, LB + 0.3 mM ZnSO4) | MIC E. faecium E0300 vanA (E. faecium E0300 (vanA))

— publication PMC11260088 (Proceedings of the National Academy of Sciences of the …, 2024)
